Legend:
Rattus norvegicus [1] = test: Antiinflammatory activity in albino rat assessed as inhibition of carrageenan-induced paw oedema at 100 mg/kg, po measured after 30 mins of carrageenan challenge relative to control; format: functional; conditions: 0.5 h
Method in brief: (§1)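 Rat hind paw oedema induced by 0.1 mL 1% carrageenan injected subplantar into the right hind paw. Paw volume measured plethysmographically before carrageenan and at 30, 60, 120 and 180 min after. Percent oedema inhibition calculated versus a saline control group. Six animals per group, mean ± SE; one-way ANOVA with Tukey–Kramer test, p < 0.01.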

Rattus norvegicus [2] = test: Antiinflammatory activity in albino rat assessed as inhibition of carrageenan-induced paw oedema at 100 mg/kg, po measured after 60 mins of carrageenan challenge relative to control; format: functional; conditions: 1 h; method in brief: as §1
Rattus norvegicus [3] = test: Antiinflammatory activity in albino rat assessed as inhibition of carrageenan-induced paw oedema at 100 mg/kg, po measured after 120 mins of carrageenan challenge relative to control; format: functional; conditions: 2 h; method in brief: as §1
Mus musculus = test: Analgesic activity in Swiss albino mouse assessed as protection against acetic acid-induced writhing at 100 mg/kg, po administered 1 hr prior to acetic acid challenge relative to control measured after 3 hrs; format: functional
Method in brief: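 Swiss albino mice (20–25 g), six per group. Baseline writhes counted over 20 min starting 5 min after ip 0.6% acetic acid (10 ml/kg); the same mice were dosed orally the next day, 1 h before acetic acid, and writhes counted again. Protection = (1 − […]) × 100. Mean ± SE; one-way ANOVA with Tukey–Kramer test, p < 0.01.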

Rattus norvegicus [4] = test: Antiinflammatory activity in albino rat assessed as inhibition of carrageenan-induced paw oedema at 100 mg/kg, po measured after 180 mins of carrageenan challenge relative to control; format: functional; conditions: 3 h; method in brief: as §1
Rattus norvegicus [5] = species: Rattus norvegicus; test: animal or person; conditions: albino, po, 3 h, read-out: INH
Rattus norvegicus [6] = species: Rattus norvegicus; test: animal or person; conditions: albino, po, 1 h, read-out: INH
Rattus norvegicus [7] = species: Rattus norvegicus; test: animal or person; conditions: albino, po, 2 h, read-out: INH
Rattus norvegicus [8] = species: Rattus norvegicus; test: animal or person; conditions: albino, po, 0.5 h, read-out: INH

Row | SMILES | inhibition in vivo at 100 mg/kg (Rattus norvegicus [1]) [%] | inhibition in vivo at 100 mg/kg (Rattus norvegicus [2]) [%] | inhibition in vivo at 100 mg/kg (Rattus norvegicus [3]) [%] | Activity (Mus musculus) [%] | inhibition in vivo at 100 mg/kg (Rattus norvegicus [4]) [%] | inhibition in vivo at 50 mg/kg (Rattus norvegicus [5]) [%] | inhibition in vivo at 50 mg/kg (Rattus norvegicus [6]) [%] | inhibition in vivo at 50 mg/kg (Rattus norvegicus [7]) [%] | inhibition in vivo at 50 mg/kg (Rattus norvegicus [8]) [%]
1 | Cc1ccc(NCc2nc3ccc(Br)cc3[nH]2)cc1 | 7.6 | 20 | 23.5 | 88 | 16.6 |  |  |  | 
2 | COc1ccc(NCc2nc3ccccc3[nH]2)cc1 | 7.6 | 26.6 | 29.4 | 83.33 | 33.3 |  |  |  | 
3 | Clc1cccc(NCc2nc3ccccc3[nH]2)c1 | 15.3 | 26.6 | 41.1 | 81.33 | 44.4 |  |  |  | 
4 | c1ccc(NCc2nc3ccccc3[nH]2)cc1 | 7.6 | 26.6 | 41.1 | 72.33 | 38.8 |  |  |  | 
5 | Clc1ccccc1NCc1nc2ccc(Br)cc2[nH]1 |  | 20 | 23.5 | 80 | 22.2 |  |  |  | 
6 | COc1ccc(NCc2nc3ccc(Br)cc3[nH]2)cc1 |  | 13.3 | 17.6 | 83.33 | 12.5 |  |  |  | 
7 | Clc1cccc(NCc2nc3ccc(Br)cc3[nH]2)c1 | 7.6 | 26.6 | 17.6 | 89 | 16.6 |  |  |  | 
8 | CS(=O)(=O)Nc1ccc([N+](=O)[O-])cc1Oc1ccccc1 [NIMESULIDE] |  |  |  |  |  | 44.4 | 26.6 | 41.1 | 15.3
9 | Brc1ccc2nc(CNc3ccccc3)[nH]c2c1 | 7.6 | 26.6 | 29.4 | 80 | 22.2 |  |  |  | 
10 | Brc1ccc(NCc2nc3ccc(Br)cc3[nH]2)cc1 |  | 20 | 23.5 | 85.66 | 16.6 |  |  |  | 
11 | O=[N+]([O-])c1ccc2nc(CNc3ccc(Br)cc3)[nH]c2c1 | 15.3 | 20 | 23.5 | 79 | 22.2 |  |  |  | 
